Measurements: publication PMC5604227 (Biochemistry, 2016)
Values joined by “and” are separate entries in the source; they are usually repeats but may differ in a detail not shown here. Equal entries are not always repeated.

Tests used:
[1] = target: C146S-dUMP complex (Escherichia coli, UniProt P0A884, C146S); format: binding, E. coli; details: 5 °C
[2] = target: T1, C146S TSase (Escherichia coli, UniProt P0A884, C146S); test: ITC of dUMP binding to C146S TSase; set-up: species or system E. coli
[3] = target: T2, wild-type TSase (Escherichia coli, UniProt P0A884); set-up: species or system E. coli
Outline: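 1H-13C HSQC of wild-type TSase with dUMP bound, U-[2H,13C,15N] ILV-methyl labelled (Ile δ1 only; Leu/Val one methyl protonated). Fraction of the covalently bound state taken from the relative intensities of its assigned resonances. Forward covalent-bond formation rate calculated from that fraction and a prior literature bond-breakage rate (H5 solvent exchange, 0.01 min−1, similar pH and temperature).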

[4] = test system: TSase (wild-type and C146S); set-up: species or system E. coli
[5] = target: T2, wild-type TSase; details: ITC; cited from earlier work
[6] = target: T1, C146S TSase; details: cited from earlier work
[7] = C146S relative to wild-type, 25 °C

T2 sequence (P0A884 whole entry): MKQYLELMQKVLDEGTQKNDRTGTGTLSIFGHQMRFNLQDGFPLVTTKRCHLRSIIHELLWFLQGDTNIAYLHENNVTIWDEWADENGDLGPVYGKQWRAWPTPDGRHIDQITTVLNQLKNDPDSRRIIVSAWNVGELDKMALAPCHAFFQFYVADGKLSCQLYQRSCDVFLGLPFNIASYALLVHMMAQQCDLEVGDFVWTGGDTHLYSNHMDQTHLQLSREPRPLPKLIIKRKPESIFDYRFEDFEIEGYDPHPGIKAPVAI
T1 sequence (P0A884 whole entry C146S): as the sequence (P0A884 whole entry) above, with C146S counted along it
Sequence of C146S-dUMP complex (P0A884 whole entry C146S, one chain of several): as the sequence (P0A884 whole entry) above, with C146S counted along it

SMILES: Cc1nc2ccc(CN(C)c3ccc(C(=O)N[C@@H](CCC(=O)O)C(=O)O)s3)cc2c(=O)[nH]1 [Raltitrexed]
- cooperativity ρ [1]: 1.3 ± 0.3

SMILES: O=c1ccn([C@H]2C[C@H](O)[C@@H](COP(=O)(O)O)O2)c(=O)[nH]1 [dUMP]
- fold weaker dUMP binding [2, 7]: 18 fold and 20 fold
- ΔΔG°bind penalty for formation of the dUMP complex [2, 7]: 1.7 kcal/mol
- change in TΔS° per binding event ([2]; C146S vs wild-type): ~1 kcal/mol
- sum of calorimetric TΔΔS° values for both binding events ([2]; C146S vs wild-type): -1.7 kcal/mol
- fraction of covalently bound state ([3]; wild-type dUMP complex, from resonance intensities): 19% and ~20%
- total TΔΔS°conf associated with binding both dUMP molecules ([4]; scaled to probes in the dimer, C146S vs wild-type): -2.08 ± 0.18 kcal/mol
- ΔS°conf opposing binding of each dUMP molecule ([4]; wild-type TSase): ~1 kcal/mol
- change in protonation state on binding (loss of proton per binding event) [5]: less than 0.1 proton
- fold weaker KD of C146S for dUMP than wild-type [6]: ~2 fold

SMILES: O=c1[nH]c(=O)n([C@H]2C[C@H](O)[C@@H](COP(=O)(O)O)O2)cc1F [5F-dUMP]
- population of the minor (covalent) state relative to dUMP complex ([3]; wild-type TSase complex): significantly increased
